Experimental findings from ChEMBL document CHEMBL3286389, “Targeting class A and C serine β-lactamases with a broad-spectrum boronic acid derivative” (J Med Chem, 2014) are described below.

The nature of test [1]: Competitive inhibition of wild type beta-lactamase TEM-1 (unknown origin) expressed in Escherichia coli using 6-beta-furylacryloylamido-penicillanic acid as substrate by spectrophotometry. In outline: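 TEM-1, purified. Reactions started by 0.3 nM enzyme in the AmpC assay buffer (50 mM Tris pH 7.0). FAP substrate, absorbance change at 340 nm. Inhibitor stocks were 50 mM in DMSO, diluted in phosphate pH 7. Ki from comparison of progress curves with and without inhibitor.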

Test [2] is described as follows: Competitive inhibition of Escherichia coli beta-lactamase AmpC using nitrocefin as substrate by UV-Vis spectrophotometry. In outline: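 Pinacol esters were tested uncleaved and hydrolysed to free acid in 50 mM phosphate pH 7.4. Ki derived from IC50 plots assuming competitive inhibition.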
A short description of test [3]: Competitive inhibition of Escherichia coli beta-lactamase AmpC N289A mutant using nitrocefin as substrate by UV-Vis spectrophotometry.

Regarding `O=C(Cc1cccs1)N[C@H](B(O)O)c1cccc(C(=O)O)c1`, the Ki (in general, a measure of affinity in units of concentration, obtained from inhibition or displacement) in test [1] is 64 nM; in test [2], 1 nM.

In test [2], `CC(=O)/C=C/c1c(B(O)O)sc2ccccc12` came in with a Ki of 240 nM.

With `O=C(O)/C=C/c1c(B(O)O)sc2ccccc12`, the Ki was 50 nM in test [3] and 90 nM in test [2].

Compound `OB(O)c1cc2ccccc2s1` had a Ki in test [1] of 50000 nM.
